# Assay: Toxicity liver stage against HepG2, at 10uM
# Type: cell-based
# Parameters: test concentration 10 uM, cell line HepG2-A16-CD81EGFP
# Settings: human, HepG2-A16-CD81EGFP cells; read-out: INHIBITION
# Method in brief: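 Uninfected HepG2-A16-CD81EGFP cells, 3 × 10^3 per well, 1536-well, plated on prespotted compound at 10 μM final, parasite-free screening media added to match infected plates; puromycin 10 μM positive, DMSO 0.5% negative; run in parallel with 48 h PbLuc assay at 37 °C, 5% CO2; viability by CellTiter-Glo luminescence, normalized to controls.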
row,SMILES,cytotoxicity at 10 µM
1,COc1ccc(C(=O)Nc2c(C)nc3cccc(C)n3c2=O)cc1,8.1%
2,O=C(Nc1nc2c(s1)CN(S(=O)(=O)C1CC1)CC2)c1ccc(=O)[nH]c1,-11.1%
3,CS(=O)(=O)N1CCN(C(=O)c2cnn3c2OCCC3)CC1,-3.45%
4,c1cncc(COCC2CNCc3nccn3C2)c1 (configuration not stated),14.2%
5,CN(C)c1ccc2c(c1)CN(C(=O)c1cnccn1)C2c1cnco1 (configuration not stated),3.55%
6,CC(C)OC[C@H]1CCC[C@]12CN(S(=O)(=O)C1CC1)CCO2,-2.51%
7,CC(C)(C)C(=O)N1CCC2(CC1)CC(Oc1ccccc1)CO2 (configuration not stated),4.12%
8,c1cncc(CN2CCn3cc(Cn4cccn4)nc3C2)c1,4.93%
9,CN1CC(=O)N(c2ccsc2)CC12CCN(Cc1nccn1C)C2 (configuration not stated),-0.269%
10,COc1cccc2c1ccn2CC(=O)N1CCCC(C(=O)O)C1 (configuration not stated),6.28%
11,O=c1[nH]c2nc(N3CCOCC3)ncc2c(=O)n1-c1cccc(F)c1,9.32%
12,O=c1[nH]cnc2[nH]c(N3CCOCC3)nc12,2.9%
13,Cc1cnc2n(c1=O)C(CC(=O)NCc1cc(-c3cccs3)on1)CS2 (configuration not stated),-1.51%
14,CC(=O)N1[C@H](Cn2cncn2)C[C@@H]2CN(c3ccc(C)nn3)CC[C@@H]21,-13.4%
15,CS(=O)(=O)Nc1ccn(Cc2ccc(F)cc2Cl)n1,6.64%
16,Cc1c(CN(C)C(=O)c2ccnn2C)cnn1C,-5.33%
17,CCc1nc(NCCCOC)c2c(n1)c(C)nn2C,2.92%
18,Cc1nc2c(c(=O)[nH]1)CCN(Cc1ccc3c(c1)CCCN3C)C2,-1.87%
19,O=C(Cn1cc(Cl)cn1)NCCN1CCC(O)(c2ccc(F)cc2)CC1,3.41%
20,CCC(CC)C(=O)N1CCCc2c(cnn2C)C1,6.55%
21,O=C(c1cnccn1)N1CCCC(Cc2ccccn2)C1 (configuration not stated),6.95%
22,O=C(c1cc[nH]n1)N1CCCC1c1cnccn1 (configuration not stated),-25.4%
23,O=S(=O)(c1ccccc1)N1CCCC(c2nccs2)C1 (configuration not stated),-23.4%

row,SMILES,cytotoxicity at 10 µM
1,COCC(=O)N1CCCCC1c1nccc(C)n1 (configuration not stated),-14.6%
2,Cc1nc(C2CN(C)CCO2)cc(N2CCSCC2)n1 (configuration not stated),-15.6%
3,COCCN1CCC(Cc2cncc(-c3ccc(C(=O)O)cc3)n2)CC1,-27.6%
4,COCC(=O)N1CCCC1c1ccnc(Nc2cnccn2)n1 (configuration not stated),-4.3%
5,CNc1cncc(C2CCCN(S(C)(=O)=O)C2)n1 (configuration not stated),3.19%
6,NC(=O)CN1CCC(NCc2cc(C(F)(F)F)ccc2Cl)CC1,-3.01%
7,CN(Cc1cscn1)Cc1cc2c(cc1Br)OCO2,-4%
8,Cc1ccnc2c1NC(=O)CN2C(=O)CCC(F)(F)F,-15%
9,CC(NC1(CNS(C)(=O)=O)CCCC1)c1ccccc1 (configuration not stated),8.43%
10,O=C(Nc1ccc(N2CCCCC2)cn1)C1CCCN1C(=O)C1CC1 (configuration not stated),-6.35%
11,CCOC(=O)N(C)C1CCN(Cc2csc(C)n2)CC1,-3.37%
12,CSCc1cc(F)ccc1CNC(=O)N1CCC[C@@H]1CO,4.8%
13,Cc1cc(CN(C)S(=O)(=O)N2CCCC2c2ccc(C)o2)no1 (configuration not stated),3.33%
14,Cc1cc(CN2CCN(C(=O)Cc3ccccc3F)CC2)on1,-4.02%
15,Cc1ccoc1C(=O)NCCOc1ccc(C(F)(F)F)cn1,-4.02%
16,Cc1cc(S(C)(=O)=O)c(C)c(S(=O)(=O)N2CCN(C)CC2)c1,11.7%
17,CC(C)c1nc(C2CCCN2C(=O)CN(C)Cc2ccccc2)no1 (configuration not stated),-4.86%
18,CCCn1nnnc1CSCc1cn2c(C)cccc2n1,8%
19,COc1cncc(N2CCN(Cc3ccco3)CC2)n1,0.197%
20,CCC(=O)N1CCN(C(=O)NC2CCc3ccccc3C2)CC1 (configuration not stated),-15.9%
21,CSc1ccc(OC(C)C(=O)Nc2cc[nH]n2)cc1 (configuration not stated),7.71%
22,Cc1cc(C)n(-c2cncc(N3CCN(C(=O)C(C)(C)C)CC3)n2)n1,-3.22%
23,O=C(CN1CCCC1Cn1cncn1)NC(C1CC1)C1CC1 (configuration not stated),-12.8%

row,SMILES,cytotoxicity at 10 µM
1,Cc1nnnn1-c1ccc(CC(=O)N2CCOCC(O)C2)cc1 (configuration not stated),-7.46%
2,CC(=O)N1CC[C@]2(O)CCN(Cc3nc(C)c[nH]3)C[C@@H]2C1,-5.79%
3,c1ccc(-c2cc(NCCCC3CCOC3)n3nccc3n2)cc1 (configuration not stated),-0.309%
4,CCn1ncnc1C(C)NC(=O)Cc1cc2c(cc1Cl)OCCO2 (configuration not stated),-6.38%
5,O=S(=O)(CC1CC1)c1ncc(CN2CCOCC2)n1CC1CCCO1 (configuration not stated),-3.06%
6,Cc1c(C(C)NC2CCCC2)cnn1-c1ccc(F)cc1F (configuration not stated),4.91%
7,CC(C)n1cnnc1CN(C)C(=O)c1ccccc1-n1cncn1,-1.49%
8,Nc1nnc(CCNC(=O)c2cccc(C3CCCNC3)c2)s1 (configuration not stated),2.9%
9,CCCc1noc(C2CC(=O)N(C(C)(C)C)C2)n1 (configuration not stated),0.0198%
10,COc1ccc(CCNC(=O)N2CCN(C)[C@@H]3CS(=O)(=O)C[C@@H]32)cc1,6.05%
11,Cn1ncc2c(N3CCCN4CCC[C@H]4C3)nc(C(C)(C)C)nc21,-128%
12,COc1ccc(CN2CCC(CO)(Cc3ccc(Cl)cc3)CC2)c(O)c1,-134%
13,NC(=O)CN1CC2(CCC1=O)CCN(Cc1ccc(F)cc1Cl)CC2,3.59%
14,CCN(Cc1ccncc1)C(=O)C1COc2c(cccc2OC)C1 (configuration not stated),3.4%
15,CCc1cc(N(C)Cc2nonc2C)nc(N(C)C)n1,-6.32%
16,NCCc1nc(N[C@@H](CO)c2ccccc2)c2ccccc2n1,9.24%
17,CCCN1CCC(Cc2nn3c(C(C)C)nnc3s2)CC1,-6.17%
18,Cc1nn(C)c(Oc2ccc(Cl)cc2)c1CN1CCC(CN)C1 (configuration not stated),-7.52%
19,COc1cc(-c2ccc(F)c3c2OC(CN)C3)cc(OC)c1OC (configuration not stated),1.35%
20,COc1ccc(/C=C/CN2CCC3(C2)CN(C)C(=O)O3)cc1 (configuration not stated),0.313%
21,CNC(=O)CN(C)c1nc(-c2ccncc2)nc2c1CCN(C(C)=O)C2,-5.13%
22,CCn1nc(C)c(CCn2ccnc2-c2cc3n(n2)CCCNC3)c1C,-2.1%
23,COc1ccc(F)cc1C(C(=O)O)N1CCSCC1 (configuration not stated),-4.2%

row,SMILES,cytotoxicity at 10 µM
1,O=C(c1ccc2c(c1)OCO2)N1CCC(Nc2cccnn2)CC1,-15.6%
2,CCOc1ccnc(N2CCN(C(=O)c3ccc(OC)cc3)CC2)n1,-15.6%
3,CN(CC(=O)NCc1ccccn1)C1CCCN(c2cccnn2)C1 (configuration not stated),-9.06%
4,CC1CN(C)c2ccccc2N(C(=O)c2ccc(=O)n(C)c2)C1 (configuration not stated),-3.51%
5,O=C(NCCn1ccnc1)N1CCCC1c1ccncc1 (configuration not stated),-10.9%
6,NC(=O)Cn1cc(NC(=O)N2CCC(c3ccccc3)CC2)cn1,-7.69%
7,CC(Cn1ccnc1)NC(=O)N1CCN(Cc2ccsc2)CC1 (configuration not stated),-6.33%
8,CC(C)(C)C(O)CN1CCN(C(=O)c2ccc3c(c2)COC3)CC1 (configuration not stated),-2.42%
9,CCc1noc(C)c1C(=O)N1CCCC1c1c(C)nn(C)c1C (configuration not stated),-6.97%
10,c1coc(-c2noc(CN3CCCC3Cn3cncn3)n2)c1 (configuration not stated),-0.282%
11,CN(Cc1ccsc1)C(=O)Nc1ccc(S(C)(=O)=O)cc1,-4.77%
12,CCOc1ccnc(N2CCN(C(=O)c3cnc[nH]3)CC2)n1,-2.06%
13,CCc1nc(CN(C)CC(N)=O)cs1,-8.9%
14,CC(C)c1nc(CN(CC(N)=O)C(C)C)cs1,-14.4%
15,Cc1cccc(C(=O)N2CCN(C(=O)Cc3ccccn3)CC2)c1C,-12.3%
16,Cn1cc(C(=O)CC2CCCN2C(=O)c2c[nH]c3ccccc23)cn1 (configuration not stated),-1.39%
17,CN(C)CCN1CCC(CNCc2c[nH]nc2C(C)(C)C)CC1,-3.21%
18,CCOCCN1CCN(CC(=O)N2CCCC2)CC1CC (configuration not stated),-2.47%
19,Cc1nc(C)n(C2CCCN(C(=O)c3cn4cccnc4n3)C2)n1 (configuration not stated),-0.776%
20,COCCCC(=O)N1CCC(Nc2cccnn2)CC1,-3.69%
21,Cc1cnn(CC2CCCN2C(=O)c2cccnc2-n2cncn2)c1 (configuration not stated),-3.29%
22,CC(C)(C)c1nc(CN2CCCC2CCc2ccccc2)no1 (configuration not stated),-5.95%
23,CCn1cnnc1CNC(=O)N1CCN(c2cccc(OC)c2)CC1,-8.62%

row,SMILES,cytotoxicity at 10 µM
1,Cc1ccc(NC2CCN(C(=O)c3ccsc3)CC2)nn1,-9.08%
2,Cc1cc(CN(C)C(=O)c2cc3c([nH]c2=O)CCCC3=O)no1,-3.59%
3,COc1ccccc1C1(C(=O)NCCN2CCOCC2)CCOCC1,-11.6%
4,O=C(CCCOc1ccccc1Cl)N1CCCC(n2cncn2)C1 (configuration not stated),-0.0868%
5,CCc1nc(CN2CCCC(NCc3nc4cccnc4[nH]3)C2)no1 (configuration not stated),1.92%
6,CN1CCOC(CNCc2nc(-c3ccccc3)cs2)C1 (configuration not stated),-11.5%
7,COc1ncccc1NC(=O)C1CCN(S(C)(=O)=O)CC1,-5.74%
8,CCc1nc(C2CCCN2Cc2nccn2Cc2ccccc2)no1 (configuration not stated),0.89%
9,COc1cccc(-c2nc(CNCCn3cccn3)cs2)c1,2.43%
10,c1csc(CN2C[C@@H]3COC[C@]3(COCc3ccncc3)C2)c1,18%
11,COc1cccc(CN2CCC3(CCN(c4ncc(C)cn4)CC3)C2)c1,-6.5%
12,COc1ccc(CN2CCOC3(CCCN(c4nnc(C)o4)C3)C2)cc1 (configuration not stated),-23.6%
13,CN(C)S(=O)(=O)N1C[C@H]2CCC[C@@]2(COCc2ccccn2)C1,0.718%
14,CCN1CCn2c(C)cnc2C12CCN(C(=O)c1ccc(Cl)cc1)CC2,1.22%
15,CNCCc1nc2cc(Cl)ccc2[nH]1,21.2%
16,O=C(NCc1ccccn1)[C@H]1COC[C@H]2CN(Cc3ccoc3)C[C@H]21,1.54%
17,CC1N(CC2CC2)C(=O)COC12CCN(Cc1nccs1)CC2 (configuration not stated),-8.19%
18,Cc1ccc2c(n1)N(CC1CC1)CCN(Cc1ccco1)C2,2.75%
19,c1cncc(COC[C@H]2CC[C@H]3[C@H](CCN3Cc3cccs3)O2)c1,3.45%
20,O=c1[nH]c2cn(-c3ccc(Br)cc3)c(=O)n2[nH]1,-5.51%

# — ChEMBL document CHEMBL4513216, “Probing the Open Global Health Chemical Diversity Library for Multistage-Active Starting Points for Next-Generation Antimalarials” (ACS Infect Dis, 2020)
